Calb biofilm kill: mixture kills Candida albicans biofilm cells. C. albicans biofilm persisters + clotrimazole, fluorescence viability; primary screen in compound mixtures of four per well. inhibition, % at 7.6 µM. actives 0.02% (n = 120,000);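 active = inhibition above 30.3% in the primary screen of four-compound pools, then above 30% when the compound was retested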;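 also: compounds exposed to preformed 24 h biofilms for 48 h; 0% = untreated biofilm control and 100% = clotrimazole plus chlorhexidine kill blank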
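Probe or stimulus – Clotrimazole 50 µg/mL co-treatment · System – C. albicans biofilms · Schedule – 24 h biofilm formation, then 48 h compound exposure, 37 °C · Evaluation – percent inhibition of biofilm viability · Technique – 2-h Alamar Blue fluorescence, 535/590 nm excitation/emission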
Mcl1 Bid PPI: Mcl-1/Bid interaction inhibition. actives 0.97% (n = 220,000). TR-FRET Mcl-1/Bid-Dy647 peptide binding, 1536-well. Q07820. inhibition, % at 21.7 µM. AID 1021;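 active = compounds that cut the binding signal by more than half at the single screening dose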;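 also: His-tagged Mcl-1 with europium anti-His antibody binding Bid BH3 peptide; 0% = Mcl-1 plus peptide wells and 100% = peptide-only wells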
Target sequence (Q07820 whole entry, looked up): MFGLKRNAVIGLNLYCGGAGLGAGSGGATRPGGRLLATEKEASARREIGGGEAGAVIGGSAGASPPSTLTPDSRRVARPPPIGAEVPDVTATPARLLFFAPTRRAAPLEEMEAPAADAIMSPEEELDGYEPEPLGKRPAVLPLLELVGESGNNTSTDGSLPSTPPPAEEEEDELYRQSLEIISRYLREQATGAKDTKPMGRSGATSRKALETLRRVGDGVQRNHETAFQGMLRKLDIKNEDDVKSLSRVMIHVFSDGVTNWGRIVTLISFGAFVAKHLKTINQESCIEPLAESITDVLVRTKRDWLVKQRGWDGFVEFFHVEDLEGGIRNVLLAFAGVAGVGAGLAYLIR
Mcl-1 Bim block: disrupts Bim peptide binding to human Mcl-1; Bead-based flow cytometry, Bim peptide-Mcl-1 binding; inhibition, % at 10 µM; AID 1009; actives 0.1% (n = 190,000); Q07820; in the data active = inhibition above about 40%;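 also: 0% = no compound tracer wells and 100% = peptide blocker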
Mcl1-Noxa inh: disrupts binding of human Mcl-1 to Noxa peptide. Q07820. TR-FRET Mcl-1/Noxa peptide binding, 2 h. inhibition, % at 21.7 µM. actives 1.5% (n = 220,000);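 active = compounds that cut the protein-peptide binding signal by more than 50% relative to plate controls in a single-dose test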;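 also: His-tagged Mcl-1 with rhodamine Noxa BH3 peptide and terbium anti-His antibody; 0% = Mcl-1 plus Noxa peptide wells and 100% = peptide-only wells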
m-calpain inh: calpain II (pig) inhibition. inhibition, % at 16 µM. actives 0.37% (n = 220,000). purified calpain II, fluorogenic peptide substrate, 30 min. AID 1236;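 active = inhibition above about 50%, limit read from the data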
Arbovirus inh: antivirals against arbovirus infection; actives 0.37% (n = 200,000); arbovirus infection cell-based antiviral screen; inhibition, % at 10 µM; in the data active = inhibition above about 30%
* hit, by the source's call; ! = a repeat was not active. The list is not random: actives were taken first. Their share in the collection is about 2.8%.

Results for CCOc1ccccc1NC(=S)NCc1cccn1C ?
Calb biofilm kill: 15; Mcl1 Bid PPI: 17; Mcl-1 Bim block: -5; Mcl1-Noxa inh: 28; m-calpain inh: -8; Arbovirus inh: 4

What do the screens show for `CC1=NNC(=O)C1CCC(=O)N/N=C(\C)c1ccccc1` (stereo not drawn)?
Calb biofilm kill: 23; Mcl1 Bid PPI: -84; Mcl-1 Bim block: 0; Mcl1-Noxa inh: -23; m-calpain inh: -19; Arbovirus inh: 5

Results for Cc1cc(CNC(=O)COc2ccc(F)cc2Cl)cc(C)c1O ?
Calb biofilm kill: 13; Mcl1 Bid PPI: -16; Mcl-1 Bim block: 1; Mcl1-Noxa inh: 8; m-calpain inh: 16; Arbovirus inh: 0

Results for C/C(=N\NC(=S)NC1CCCCC1)c1ccc(OC(F)F)cc1OC(F)F ?
Calb biofilm kill: 22; Mcl1 Bid PPI: -39; Mcl-1 Bim block: 0; Mcl1-Noxa inh: -7; m-calpain inh: 54*; Arbovirus inh: -1

Results for O=C(COC(=O)c1cccs1)NCC1CCCCC1 ?
Calb biofilm kill: 15; Mcl1 Bid PPI: -11; Mcl-1 Bim block: 0; Mcl1-Noxa inh: -4; m-calpain inh: -9; Arbovirus inh: 8

What do the screens show for `COCCCN(C(=S)Nc1c(C)cc(C)cc1C)C(C)c1ccccn1` (stereo not drawn)?
Calb biofilm kill: 11; Mcl1 Bid PPI: -18; Mcl-1 Bim block: -5; Mcl1-Noxa inh: 21; m-calpain inh: -27; Arbovirus inh: 2

How did CCCCn1c(SCC(=O)NC(=O)NCc2ccco2)nc2cc(S(N)(=O)=O)ccc21 do in these assays?
Mcl1 Bid PPI: -2; Mcl-1 Bim block: -2; Mcl1-Noxa inh: 63*; m-calpain inh: -146; Arbovirus inh: 7

Results for O=C(c1cnn2c(C(F)(F)F)cc(-c3ccco3)nc12)N1CCCCCC1 ?
Mcl1 Bid PPI: -5; Mcl-1 Bim block: -4; Mcl1-Noxa inh: 9; m-calpain inh: -89; Arbovirus inh: 0

Results for COc1ccc([N+](=O)[O-])cc1NC(=S)NC(C)=O ?
Calb biofilm kill: -7; Mcl1 Bid PPI: -6; Mcl-1 Bim block: 3; Mcl1-Noxa inh: 15; m-calpain inh: 0; Arbovirus inh: -4

How did COc1ccc(C(=O)/C=C/C(=O)N(CC(=O)NC2CCCCC2)Cc2ccccc2)c(O)c1 do in these assays?
Calb biofilm kill: 3; Mcl1 Bid PPI: 37; Mcl-1 Bim block: -3; Mcl1-Noxa inh: 6; m-calpain inh: -74; Arbovirus inh: -40

What do the screens show for `Cc1cc(C(=O)CSc2nnc(-c3ccco3)o2)c(C)n1Cc1ccco1`?
Mcl1 Bid PPI: 21; Mcl-1 Bim block: -4; Mcl1-Noxa inh: 5; m-calpain inh: -32; Arbovirus inh: 31*

Results for CC(C)(C)c1cc(CN2CCN(CCO)CC2)cc(C(C)(C)C)c1O ?
Mcl1 Bid PPI: 62*; Mcl-1 Bim block: -4; Mcl1-Noxa inh: 28; m-calpain inh: -8; Arbovirus inh: 0

How did Fc1ccc(NC(=S)NCCc2ccccn2)cc1 do in these assays?
Calb biofilm kill: -4; Mcl1 Bid PPI: -39; Mcl-1 Bim block: 1; Mcl1-Noxa inh: 5; m-calpain inh: -116; Arbovirus inh: 8

Results for C/C(=N\OCC(=O)Nc1c(C)cc(C)cc1C)c1ccc2c(c1)OCCO2 ?
Calb biofilm kill: -1; Mcl1 Bid PPI: -38; Mcl-1 Bim block: -4; Mcl1-Noxa inh: -7; m-calpain inh: 7; Arbovirus inh: 17

How did CCOP(=O)(O)c1ccccc1OCCOCCOc1ccccc1P(=O)(O)OCC do in these assays?
Mcl1 Bid PPI: 30; Mcl-1 Bim block: -1; Mcl1-Noxa inh: 54*; m-calpain inh: 5; Arbovirus inh: -4

How did O=[N+]([O-])/C(C(Cl)=C(Cl)Cl)=C(\Nc1ccc(F)cc1)n1cncn1 do in these assays?
Mcl1 Bid PPI: 73*; Mcl-1 Bim block: 3; Mcl1-Noxa inh: 20; m-calpain inh: -2; Arbovirus inh: -25

What do the screens show for `C/C=C(\C)CN1CCN(c2cccc(C)c2C)CC1`?
Mcl1 Bid PPI: 5; Mcl-1 Bim block: 0; Mcl1-Noxa inh: -1; m-calpain inh: 10; Arbovirus inh: -1

Results for COc1ccc(C2CC(c3cccs3)=NN2S(C)(=O)=O)cc1OC (stereo not drawn) ?
Calb biofilm kill: 19; Mcl1 Bid PPI: -25; Mcl-1 Bim block: -1; Mcl1-Noxa inh: -10; m-calpain inh: 3; Arbovirus inh: 3

What do the screens show for `Cc1nc(N2CCN(Cc3ccccc3)CC2)nc2c1C(=O)CC(C)C2` (stereo not drawn)?
Mcl1 Bid PPI: -16; Mcl-1 Bim block: 0; Mcl1-Noxa inh: 29; m-calpain inh: 68*; Arbovirus inh: -10

Results for CC(=O)/C(N=Nc1ccc(-n2ccc(C(F)(F)F)n2)cc1)=C(\C)O ?
Calb biofilm kill: 23; Mcl1 Bid PPI: 2; Mcl1-Noxa inh: 6; m-calpain inh: 93*

How did CCOC(=O)Cn1c2ccc(OC)cc2c2nc3ccccc3nc21 do in these assays?
Mcl1 Bid PPI: 59*; Mcl-1 Bim block: 3; Mcl1-Noxa inh: 26; m-calpain inh: -29; Arbovirus inh: -21

How did Cc1cc(C)c[n+](-c2nc3ccccc3nc2C(=C=[N-])C#N)c1 do in these assays?
Calb biofilm kill: 12; Mcl1 Bid PPI: -30; Mcl-1 Bim block: 46*!; Mcl1-Noxa inh: 23; m-calpain inh: -407; Arbovirus inh: 10

What do the screens show for `O=C(N/N=C/c1ccc2c(c1)OCO2)c1sc2cc(Cl)ccc2c1Cl`?
Calb biofilm kill: 14; Mcl1 Bid PPI: 51*; Mcl-1 Bim block: 1; Mcl1-Noxa inh: 49; m-calpain inh: 14; Arbovirus inh: -18

What do the screens show for `CCCCc1ccc(NC(=O)C2CCCO2)cc1` (stereo not drawn)?
Mcl1 Bid PPI: -13; Mcl-1 Bim block: 3; Mcl1-Noxa inh: 13; m-calpain inh: 53*; Arbovirus inh: -4

What do the screens show for `CCCS(=O)(=O)c1c(S(=O)(=O)CCC)c2ccc(C(N)=O)cn2c1C(=O)c1ccc(OC)cc1`?
Calb biofilm kill: 11; Mcl1 Bid PPI: -16; Mcl-1 Bim block: -3; Mcl1-Noxa inh: 3; m-calpain inh: -29; Arbovirus inh: 22

What do the screens show for `CC(=O)Nc1ccc(NC2=C(Cl)C(=O)c3ccccc3C2=O)cc1`?
Calb biofilm kill: -15; Mcl1 Bid PPI: -23; Mcl-1 Bim block: -4; Mcl1-Noxa inh: 40; m-calpain inh: 33; Arbovirus inh: -37

How did CC(C)Nc1ccc(C(CC(N)=O)NC(=O)c2ccc(Br)cc2)cc1[N+](=O)[O-] (stereo not drawn) do in these assays?
Calb biofilm kill: 14; Mcl1 Bid PPI: 65*; Mcl1-Noxa inh: 2; m-calpain inh: -4

What do the screens show for `CCCCCC(=O)NC(=S)Nc1ccc2oc(=O)ccc2c1`?
Calb biofilm kill: 13; Mcl1 Bid PPI: -15; Mcl-1 Bim block: -5; Mcl1-Noxa inh: 56*; m-calpain inh: 20; Arbovirus inh: -4

Results for Cc1cc(N)ccc1N1CCCC1 ?
Mcl1 Bid PPI: -24; Mcl-1 Bim block: 32; Mcl1-Noxa inh: 83*; m-calpain inh: -68; Arbovirus inh: -10

How did CN(C)c1ccc(/C=C2\SC(=O)N(CCc3nnc(N)s3)C2=O)cc1 do in these assays?
Calb biofilm kill: 17; Mcl1 Bid PPI: -109; Mcl1-Noxa inh: 67*; m-calpain inh: -10

High-throughput results (PubChem BioAssay)
